PMC6221542 (Science Advances, 2018)
“Also recorded” adds a separate entry of the source. Where no end group is shown, it is not given here.

Tests used:
[1] = system: methylated H3K9 and H3K27 peptides; experiment: Peptide microarray, chromodomain binding profile; design: species or system human
Method in brief: (§1)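 Array of 467 unmodified and modified peptides (desalted, mass-spectrometry checked) printed in triplicate spots on glass slides and probed with chromodomain proteins. Signal intensities converted to z scores per chromodomain using all its intensities: z = (x − mean)/SD. Hierarchical clustering grouped chromodomains into three categories and peptides into six clusters by binding preference.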

H3K9me3 = conditions: read-out: Kd H3K9me3; reported Kd of CBX chromodomains; cited from earlier work
SUV91 chromodomain = experiment: Peptide microarray binding, SUV91; design: species or system human
Method in brief: as §1

Substance	binding profile toward methylated H3K9 / H3K27 peptides (in words) [1]	Kd (H3K9me3)	binding to SUV91 chromodomain (in words) (SUV91 chromodomain)
CBX2: CBX2 chromodomain, GST fusion, cloned sequence 9-66 (EQVFAAECILSKRLRKGKLEYLVKWRGWSSKHNSWEPEENILDPRLLLAFQKKEHEKE; also: GST fusion, end not given here; UniProt Q14781 9-66, looked up, fragment)	binding to both methylated H3K9 and H3K27 was confirmed; also recorded: higher H3K27 signal intensity compared with those of H3K9	–	–
CBX4: CBX4 chromodomain, GST fusion, cloned sequence 8-65 (EHVFAVESIEKKRIRKGRVEYLVKWRGWSPKYNTWEPEENILDPRLLIAFQNRERQEQ; also: GST fusion, end not given here; UniProt O00257 8-65, looked up, fragment)	binding to both methylated H3K9 and H3K27 was confirmed	–	–
CBX6: CBX6 chromodomain, GST fusion, cloned sequence 8-65 (ERVFAAESIIKRRIRKGRIEYLVKWKGWAIKYSTWEPEENILDSRLIAAFEQKERERE; also: GST fusion, end not given here; UniProt O95503 8-65, looked up, fragment)	binding to both methylated H3K9 and H3K27 was confirmed; also recorded: showed signals with di- and trimethylated peptides at both sites	–	–
CBX8: CBX8 chromodomain, GST fusion, cloned sequence 8-61 (ERVFAAEALLKRRIRKGRMEYLVKWKGWSQKYSTWEPEENILDARLLAAFEERE; also: GST fusion, end not given here; UniProt Q9HC52 8-61, looked up, fragment)	binding to both methylated H3K9 and H3K27 was confirmed; also recorded: showed signals with di- and trimethylated peptides at both sites	–	–
WT CBX1: WT CBX1 chromodomain, GST fusion, cloned sequence 20-73	bound predominantly to all three methylated H3K9 peptides	5 µM	–
[Ahx]AATASCLIC[K_Me3]YAA [methylated SIRT1 sequence]	–	–	showed binding
